This note sets out measurements from ChEMBL document CHEMBL3352192, “Evaluation of lignans from Heliopsis helianthoides var. scabra for their potential antimetastatic effects in the brain” (J Nat Prod, 2014).

Data set [1] relates to hCMEC/D3. Nature of the data set: Cytotoxicity against human CMEC/D3 cells at 1 to 10 uM after 8 hrs by EZ4U assay. Type of data set: functional, cell-based. The method, boiled down:
(§1)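 Confluent A2058, hCMEC/D3 and primary rat brain endothelial cells exposed 8 h to 10, 5, 2.5 or 1.25 μM compound. Media: serum-free MEM (A2058), serum-free EBM-2 (D3), DMEM/F12 + 5% PDS (RBEC). DMSO 0.1% (v/v) in all wells, vehicle controls. EZ4U mitochondrial dehydrogenase read-out after 45 min, OD 450 nm.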

For data set [2], the system named is A2058. Nature of the data set: Cytotoxicity against human A2058 cells at 1 to 10 uM after 8 hrs by EZ4U assay. Type of data set: functional, cell-based. In a few lines:
as §1

Data set [3] is described as follows: Cytotoxicity against RBEC at 1 to 10 uM after 8 hrs by EZ4U assay. As to conditions: rat. In a few lines: as §1
Data set [4] deals with A2058. As to the kind of experiment: Inhibition of adhesion of human A2058 cells to endothelial cells at 2 uM pretreated for 3 hrs before adhesion and during adhesion. It counts as functional, cell-based. In a few lines: (§2)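 Confluent hCMEC/D3 monolayers and A2058 cells were each pretreated 3 h with compound. Melanoma cells were labelled with Oregon Green 488 diacetate succinimidyl ester and added to the endothelium (10^5 or 5×10^4 cells/well) in serum-free medium containing the same compound for 80 min. After washing and EtOH−AcOH fixation, attached cells were imaged and counted. Results are % of control, means ± SD, n = 3.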

The species named for data set [5] is Rattus norvegicus. As to the kind of experiment: Increase in integrity of RBEC at 5 uM after 2 hrs by ZO-1 staining method. It counts as functional. In a few lines: (§3)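 Confluent RBECs or hCMEC/D3 cells, 2 h compound exposure (0.1% DMSO vehicle), then fixed in EtOH−AcOH 95:5 at −20 °C. Blocked with 3% BSA, rabbit anti-ZO-1 overnight, Cy3 goat anti-rabbit, Hoechst 33342 nuclei. Tight-junction staining at cell–cell contacts assessed by epifluorescence microscopy.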

For data set [6], the system named is A2058. Nature of the data set: Inhibition of adhesion of human A2058 cells to endothelial cells at 10 uM pretreated for 3 hrs before adhesion and during adhesion. It counts as functional, cell-based. In a few lines: as §2
In data set [7] the test system is hCMEC/D3. As to the kind of experiment: Inhibition of migration of human CMEC/D3 cells after 24 hrs by wound-healing assay. Type of data set: functional, cell-based. The method, boiled down:
(§4)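 hCMEC/D3 cells on rat-tail collagen were grown to 100% confluency, scratched with a pipet tip, and washed with PBS. They were then treated in Leibovitz medium + 5% FBS and imaged by phase contrast for 24 h at 37 °C (10× objective). Migration is given as % of control over 24 h; means ± SD, n = 4.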

The species named for data set [8] is Rattus norvegicus. Nature of the data set: Increase in transendothelial electrical resistance in RBEC at 5 uM after 2 hrs relative to control. Type of data set: functional. The method, boiled down:
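Primary RBECs from 2-week-old rats were grown on collagen/fibronectin-coated Transwell filters. After confluence they got 550 nM hydrocortisone, 250 μM CPT-cAMP and 17.5 μM RO-201724, with astrocyte-conditioned medium. Once TEER plateaued (120−140 Ω·cm2), compound was added (0.1% DMSO) and TEER was followed automatically for 2 h. Expressed as % of untreated RBECs at 2 h; means ± SD, n = 3.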

Data set [9] has as its system A2058. Nature of the data set: Inhibition of migration of human A2058 cells assessed as expanded cells without large filopodia at 5 uM using Alexa-488-labeled phalloidin by microscopy. Type of data set: functional, cell-based. In a few lines:
(§5)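 A2058 melanoma cells were treated 2 h with 5 μM compound. They were fixed in 4% HCHO, permeabilized with acetone at −20 °C for 10 min, blocked, and stained with Alexa488-phalloidin. Actin cytoskeleton and cell shape were examined by epifluorescence microscopy, with phase contrast images also taken.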

In data set [10] the test system is hCMEC/D3. Nature of the data set: Increase in integrity of human CMEC/D3 cells at 2 uM after 2 hrs by ZO-1 staining method. Type of data set: functional, cell-based. The method, boiled down:
as §3

For data set [11], the system named is hCMEC/D3. As to the kind of experiment: Inhibition of migration of human CMEC/D3 cells at 10 uM after 24 hrs by wound-healing assay. Type of data set: functional, cell-based. In a few lines: as §4
In data set [12] the test system is A2058. As to the kind of experiment: Inhibition of migration of human A2058 cells assessed as elongated shape and longer protrusion at 5 uM by phase contrast microscopy. Type of data set: functional, cell-based. The method, boiled down: as §5
Data set [13] relates to A2058. As to the kind of experiment: Inhibition of migration of human A2058 cells at 10 uM by wound-healing assay. Type of data set: functional, cell-based. In a few lines:
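A2058 confluent monolayer was scratched, and wound closure was tracked for 24 h at 2, 5 or 10 μM by phase contrast microscopy (10× objective). Migration is expressed as % of control cells migrated over 24 h; means ± SD, n = 4, ANOVA with Bonferroni.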

Data set [14] concerns A2058. Nature of the data set: Inhibition of migration of human A2058 cells assessed as cells with stress fibers at 5 uM using Alexa-488-labeled phalloidin by microscopy. It counts as functional, cell-based. In a few lines: as §5
In data set [15] the test system is A2058. As to the kind of experiment: Inhibition of migration of human A2058 cells assessed as filopodia at 5 uM using Alexa-488-labeled phalloidin by microscopy. Type of data set: functional, cell-based. In a few lines:
as §5

The test system of data set [16] is A2058. Nature of the data set: Inhibition of adhesion of human A2058 cells to endothelial cells at 5 uM pretreated for 3 hrs before adhesion. Type of data set: functional, cell-based. The method, boiled down: (§6)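 Cell-type pretreatment adhesion: either hCMEC/D3 monolayers (2 μM) or A2058 cells (5 μM) were pretreated 3 h. Labelled melanoma cells were then allowed to attach for 80 min in serum-free medium without compound. Fixed, imaged and counted; % of untreated control, means ± SD, n = 3.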

Data set [17] deals with A2058. Nature of the data set: Inhibition of migration of human A2058 cells assessed as elongated shape with actin-rich protrusion at 5 uM using Alexa-488-labeled phalloidin by microscopy. It counts as functional, cell-based. The method, boiled down:
as §5

In data set [18] the test system is A2058. Nature of the data set: Inhibition of adhesion of human A2058 cells to endothelial cells at 2 uM pretreated to endothelial cells for 3 hrs before adhesion. It counts as functional, cell-based. The method, boiled down: as §6

The source made the active and inactive calls. The calls are words filed in the database; no cut-off is given here.

With `COC(=O)[C@H](Cc1ccc2c(c1)OCO2)[C@@H](Cc1ccc2c(c1)OCO2)C(=O)OC`, the result in [1] and in [2] was inactive. The Activity entry in data set [3] is recorded as “Non-toxic”. The inhibition entry in data set [4] is “inactive”.

In the case of `COC(=O)/C(=C/c1ccc2c(c1)OCO2)C(Cc1ccc2c(c1)OCO2)C(=O)OC` (stereo not given), the result in [5], in [8] and in data set [10] was Active. Further, the inhibition result in [6], in data set [9], in [11], in data set [12] and in data set [13] was “Active” throughout. In addition, the inhibition entry in [7] is “Dose-dependent effect”. The outcome in data set [1] and in data set [2] was inactive. The Activity result in data set [3] is listed as “Non-toxic”. For the same compound, in data set [4], the inhibition entry is “inactive”.

On to `CC(=O)O[C@H](c1ccc2c(c1)OCO2)[C@H]1C(=O)OC[C@@H]1Cc1ccc2c(c1)OCO2`, for which the outcome in [1] and in data set [2] was inactive. In [3], the Activity entry was “Non-toxic”. The inhibition result in [4] was “inactive”.

Turning to `COC/C=C/c1cc(OC)c2oc(-c3ccc4c(c3)OCO4)cc2c1`, the result in data set [1] and in data set [2] was inactive. The Activity result in data set [3] is given as “Non-toxic”. For the same compound, the inhibition entry in data set [4] was “inactive”.

On to `O=C1OCc2c1cc1ccc3c(c1c2-c1ccc2c(c1)OCO2)OCO3` [HELIOXANTHIN], for which the inhibition result in data set [14], in data set [6], in data set [15], in data set [11], in data set [12] and in data set [17] was “Active” each time. Further, the inhibition result in [18] and in data set [4] was “Active” each time. For the same compound, the result in [5] and in data set [10] was Active. In addition, in [7], the inhibition result was “Dose-dependent effect”. The Activity in data set [8] is 15%; in [3], “Non-toxic”. The result in data set [1] and in data set [2] was inactive. For the same compound, in data set [16], the inhibition result is “inactive”.

With `COCCCc1cc(OC)c2oc(-c3ccc4c(c3)OCO4)cc2c1`, the result in [1] and in data set [2] was inactive. Further, in data set [3], the Activity entry was “Non-toxic”. For the same compound, the inhibition result in [4] is “inactive”.
